Experimental data as given in ChEMBL document CHEMBL4340518, “Synthesis, structure-activity relationship and in vitro pharmacodynamics of A-ring modified caged xanthones in a preclinical model of inflammatory breast cancer” (Eur J Med Chem, 2019).
Activity calls are given as the source filed them. No cut-off for these calls is given here.

What was measured:
[1] = test system: Breast carcinoma cell; test: Cytotoxicity against patient derived inflammatory breast cancer cell spheroids assessed as increase in spheroid dissolution at 2.5 uM incubated for 24 hrs by bright field microscopic based Spheroids MARY-X assay; format: functional
Procedure, shortened: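 MARY-X spheroids (40–100 μm) grown in MEM + 10% heat-inactivated FBS, penicillin/streptomycin, 37 °C, 5% CO2. Plated at 30–50 spheroids/well and exposed in replicates to 2.5 μM or DMSO vehicle for 24 h. Brightfield imaging scored deviation from the well-circumscribed spheroid edge, graded as no, low, moderate or complete response.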

[2] = test system: Breast carcinoma cell; test: Induction of apoptosis in patient derived inflammatory breast cancer cell spheroids assessed as increase in pyknotic nuclei at 2.5 uM incubated for 3 hrs by DAPI staining based fluorescence microscopic analysis; format: functional; details: Homo sapiens
Procedure, shortened: (§1)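 Spheroids were embedded in Matrigel plugs (Matrigel:spheroids in medium 2:1) on coverslips and set for 30 min at 37 °C. They were exposed to 2.5 μM or DMSO for 3 h, with brightfield checks of edge loss. Plugs were fixed in 4% PFA 30 min RT, permeabilized with 2% Triton X-100 15 min, and blocked with 3% goat serum 30 min. Staining used Alexa488 anti-Ki67 (1:10) and anti-cPARP (1:100), 4 °C 24 h, then Cy5 anti-rabbit (4 µg/ml), 4 °C 24 h, and DAPI mountant. ApoTome z-stack fluorescence imaging followed.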

[3] = test system: Breast carcinoma cell; test: Cytotoxicity against patient derived inflammatory breast cancer cell spheroids assessed as increase in spheroid dissolution incubated for 24 hrs by propidium iodide/Acridine orange staining based dual-fluorescence viability assay; format: functional; details: Homo sapiens
[4] = test system: Breast carcinoma cell; test: Induction of apoptosis in patient derived inflammatory breast cancer cell spheroids assessed as increase in loss of well-circumscribed spheroid edge at 2.5 uM incubated for 3 hrs by bright field microscopic analysis; format: functional, cell-based; details: Homo sapiens; procedure, shortened: as §1
[5] = test system: Breast carcinoma cell; test: Induction of apoptosis in patient derived inflammatory breast cancer cell spheroids assessed as localization of cleaved PARP at 2.5 uM incubated for 3 hrs by c-PARP staining based fluorescence microscopic analysis; format: functional; details: Homo sapiens; procedure, shortened: as §1
[6] = test system: Breast carcinoma cell; test: Antiproliferative activity against patient derived inflammatory breast cancer cell spheroids assessed as reduction in cell viability at 2.5 uM incubated for 3 hrs by ki-67 staining based fluorescence microscopic analysis; format: functional; details: Homo sapiens; procedure, shortened: as §1
[7] = test system: Breast carcinoma cell; test: Cytotoxicity against patient derived inflammatory breast cancer cell spheroids assessed as increase in spheroid dissolution incubated for 24 hrs by bright field microscopic based Spheroids MARY-X assay; format: functional; details: Homo sapiens
Procedure, shortened: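 MARY-X spheroids (40–100 μm; MEM, 10% heat-inactivated FBS, antibiotics, 37 °C, 5% CO2) were seeded at 30–50/well. Treated in replicates for 24 h with nine concentrations, 0.25–2.25 μM in 0.25 μM steps made by serial dilution, or DMSO. ImageJ circularity from brightfield images gave dose-response curves, from which IC50 was fitted.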

[8] = test system: Breast carcinoma cell; test: Potency index, ratio of IC50 for taxol to IC50 for test compound for cytotoxicity against patient derived inflammatory breast cancer cell spheroids assessed as increase in spheroid dissolution incubated for 24 hrs by propidium iodide/Acridine orange staining based dual-fluorescence viability assay; format: functional, Homo sapiens

## COc1ccc(OC)c2c1OC13C(=CC4CC1C(C)(C)OC3(CC=C(C)C)C4=O)C2=O (centres undefined)
[1]; Homo sapiens
  Activity: inactive

## CC(C)=CCC12OC(C)(C)C3CC(C=C4C(=O)c5c(O)cccc5OC431)C2=O (centres undefined)
[2]
  Activity: Active
[3]
  IC50: 660 nM
[4]
  Activity: Active
[5]
  Activity: Active
[6]
  Activity: Active
[7]
  IC50: 510 nM
[1]
  Activity: 100%

## CC(C)=CCC12OC(C)(C)C3CC(C=C4C(=O)c5ccccc5OC431)C2=O (centres undefined)
[7]
  IC50: 630 nM
[1]
  Activity: 100%

## CC(C)=CCC[C@]1(C)C=Cc2c(O)c3c(c(CC=C(C)C)c2O1)O[C@]12C(=C[C@@H]4C[C@H]1C(C)(C)O[C@@]2(C/C=C(/C)C(=O)O)C4=O)C3=O [GAMBOGIC ACID]
[3]
  IC50: 420 nM
[8]
  Ratio IC50: 20

## COCCOCCOCCOc1cc(O)c2c(c1)OC13C(=CC4CC1C(C)(C)OC3(CC=C(C)C)C4=O)C2=O (centres undefined)
[1]; Homo sapiens
  Activity: Active

## COCCOCCOCCOc1cccc2c1C(=O)C1=CC3CC4C(C)(C)OC(CC=C(C)C)(C3=O)C14O2 (centres undefined)
[1]; Homo sapiens
  Activity: Active

## COCCOCCOCCOc1ccc2c(c1)OC13C(=CC4CC1C(C)(C)OC3(CC=C(C)C)C4=O)C2=O (centres undefined)
[1]; Homo sapiens
  Activity: Active

## CC(C)=CCC12OC(C)(C)C3CC(C=C4C(=O)c5c(F)cc(F)cc5OC431)C2=O (centres undefined)
[2]
  Activity: Active
[4]
  Activity: Active
[5]
  Activity: Active
[6]
  Activity: Active
[7]
  IC50: 1120 nM
[1]
  Activity: 100%

## CC(C)=CCC12OC(C)(C)C3CC(C=C4C(=O)C5=C(OC431)C(=O)C=CC5=O)C2=O (centres undefined)
[1]; Homo sapiens
  Activity: inactive

## COCCOCCOCCOc1cc(OCCOCCOCCOC)c2c(c1)OC13C(=CC4CC1C(C)(C)OC3(CC=C(C)C)C4=O)C2=O (centres undefined)
[1]; Homo sapiens
  Activity: Active

## COCOc1cc(O)c2c(c1)OC13C(=CC4CC1C(C)(C)OC3(CC=C(C)C)C4=O)C2=O (centres undefined)
[2]
  Activity: Active
[4]
  Activity: Active
[5]
  Activity: Active
[6]
  Activity: Active
[7]
  IC50: 380 nM
[1]
  Activity: 100%

## CC(=O)O[C@H]1C(=O)[C@@]2(C)[C@H]([C@H](OC(=O)c3ccccc3)[C@]3(O)C[C@H](OC(=O)[C@H](O)[C@@H](NC(=O)c4ccccc4)c4ccccc4)C(C)=C1C3(C)C)[C@]1(OC(C)=O)CO[C@@H]1C[C@@H]2O [PACLITAXEL]
[3]
  IC50: 7800 nM

## CC(C)=CCC12OC(C)(C)C3CC(C=C4C(=O)c5ccc(O)cc5OC431)C2=O (centres undefined)
[1]; Homo sapiens
  Activity: inactive

## CC(C)=CCC12OC(C)(C)C3CC(C=C4C(=O)c5c(O)cc(O)cc5OC431)C2=O (centres undefined)
[1]; Homo sapiens
  Activity: inactive

## CC(C)=CCC12OC(C)(C)C3CC4(Oc5cc(F)cc(F)c5C(=O)C4=CC31)C2=O (centres undefined)
[7]
  IC50: 890 nM
[1]
  Activity: 100%
